Consider 2 compounds from ChEMBL document CHEMBL1126707, “Tetrapeptide tachykinin antagonists: synthesis and modulation of the physicochemical and pharmacological properties of a new series of partially cyclic analogs” (J Med Chem, 1993).

For data set [1], the species on record is Mus musculus. The data set can be described thus: Binding affinity by displacement of tritiated substance P from its binding sites on membrane preparations from mouse brain.
The target in the next data set is T1, Neuromedin-K receptor (Rattus norvegicus, UniProt P16177).
T1 sequence (P16177 whole entry): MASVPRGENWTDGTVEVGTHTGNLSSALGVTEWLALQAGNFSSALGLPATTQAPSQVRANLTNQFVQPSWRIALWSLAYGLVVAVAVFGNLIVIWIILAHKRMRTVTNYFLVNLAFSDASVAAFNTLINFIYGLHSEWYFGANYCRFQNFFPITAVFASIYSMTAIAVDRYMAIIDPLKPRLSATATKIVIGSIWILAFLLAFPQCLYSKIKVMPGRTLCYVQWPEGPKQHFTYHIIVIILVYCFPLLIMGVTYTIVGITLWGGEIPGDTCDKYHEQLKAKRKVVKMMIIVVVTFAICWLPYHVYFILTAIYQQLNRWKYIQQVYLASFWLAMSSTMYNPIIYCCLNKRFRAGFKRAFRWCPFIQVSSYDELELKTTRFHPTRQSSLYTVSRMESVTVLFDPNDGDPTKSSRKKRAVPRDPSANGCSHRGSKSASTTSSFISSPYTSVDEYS
Kind of data set: Tested for antagonist activity against NK-3 receptor in rat portal vein by using Neurokinin B as agonist. The conditions noted are these: read-out: pA2 (converted). Type of data set: functional. In short, it runs like this: (§1)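 Isolated-organ contractile bioassays: SP on rabbit vena cava (NK-1), neurokinin A on rabbit pulmonary artery (NK-2), neurokinin B on rat portal vein (NK-3); antagonist apparent affinity expressed as pA2 by Schild plot.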

Data set [2] addresses T2, Substance-K receptor (Rattus norvegicus, UniProt P16610).
T2 sequence (P16610 whole entry): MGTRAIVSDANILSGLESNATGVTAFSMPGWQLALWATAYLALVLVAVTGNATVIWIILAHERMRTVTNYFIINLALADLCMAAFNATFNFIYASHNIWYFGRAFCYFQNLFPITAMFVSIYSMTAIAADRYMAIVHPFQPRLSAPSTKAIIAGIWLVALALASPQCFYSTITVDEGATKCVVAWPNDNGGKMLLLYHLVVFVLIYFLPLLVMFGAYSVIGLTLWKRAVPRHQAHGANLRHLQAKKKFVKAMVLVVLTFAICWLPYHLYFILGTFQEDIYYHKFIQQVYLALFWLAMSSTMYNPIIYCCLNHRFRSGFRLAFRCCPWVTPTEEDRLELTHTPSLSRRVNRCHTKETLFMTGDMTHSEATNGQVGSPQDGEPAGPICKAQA
The data set can be described thus: Tested for the binding affinity against rat neurokinin-2 (NK-2) receptor transfected on CHO cells using [125I]-His] NKA as radioligand. Format: cell-based.

Data set [3] concerns the target Substance-P receptor (Rattus norvegicus, UniProt P14600). Kind of data set: Tested for the binding affinity against rat neurokinin-1 (NK-1) receptor transfected on CHO cells using [125I]-Tyr] SP as radioligand. Type of data set: cell-based.
The target of data set [4] is T3, Substance-K receptor (Oryctolagus cuniculus, UniProt P79218).
T3 sequence (P79218 whole entry): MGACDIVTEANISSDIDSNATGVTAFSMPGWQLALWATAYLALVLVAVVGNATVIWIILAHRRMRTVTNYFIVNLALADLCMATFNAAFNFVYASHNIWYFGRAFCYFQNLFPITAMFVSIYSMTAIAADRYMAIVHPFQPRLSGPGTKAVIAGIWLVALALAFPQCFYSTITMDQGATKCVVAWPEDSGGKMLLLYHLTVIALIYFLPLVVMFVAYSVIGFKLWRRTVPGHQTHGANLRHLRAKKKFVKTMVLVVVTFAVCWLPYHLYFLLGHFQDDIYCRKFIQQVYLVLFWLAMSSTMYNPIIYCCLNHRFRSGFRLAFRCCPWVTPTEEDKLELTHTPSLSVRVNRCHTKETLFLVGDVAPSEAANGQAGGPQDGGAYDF
The data set can be described thus: Tested for antagonist activity against NK-2 receptor in rabbit pulmonary artery by using Neurokinin A as agonist. Type of data set: functional. Conditions: read-out: pA2 (converted). The procedure, abridged:
as §1

The species named for another data set is Rattus norvegicus. The data set can be described thus: Binding affinity by displacement of tritiated substance P from its binding sites on membrane preparations from rat brain.
Data set [5] deals with Substance-P receptor (Oryctolagus cuniculus). The data set can be described thus: Tested for antagonist activity against NK1 receptor in rabbit vena cava by using substance P (SP) as agonist. The conditions noted are these: read-out: pA2 (converted).
In data set [6] the target is T4, Substance-K receptor (Homo sapiens, UniProt P21452).
T4 sequence (P21452 whole entry): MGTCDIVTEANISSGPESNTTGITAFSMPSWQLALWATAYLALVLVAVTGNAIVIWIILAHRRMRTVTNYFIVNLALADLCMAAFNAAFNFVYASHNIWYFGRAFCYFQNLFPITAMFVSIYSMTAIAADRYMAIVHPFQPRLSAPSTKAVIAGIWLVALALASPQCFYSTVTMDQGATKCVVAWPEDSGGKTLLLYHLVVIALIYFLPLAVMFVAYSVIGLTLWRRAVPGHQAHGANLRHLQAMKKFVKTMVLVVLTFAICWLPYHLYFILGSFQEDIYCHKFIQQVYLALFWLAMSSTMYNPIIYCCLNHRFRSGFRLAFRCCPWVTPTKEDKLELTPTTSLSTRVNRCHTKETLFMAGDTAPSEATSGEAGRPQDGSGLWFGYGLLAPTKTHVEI
The data set can be described thus: Tested for binding affinity against human NK-2 receptor transfected on CHO cells using [125I]-His] NKA as radioligand. Format: cell-based.

Data set [7] concerns Mus musculus. Kind of data set: Tested for antinociceptive activity in hot plate test at 60 min after 40 mg/kg oral administration in mouse; insoluble. Type of data set: functional, organism-based. Set-up: dose 40 mg/kg. The conditions noted are these: at 40 mg/kg. The procedure, abridged: (§2)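 Male CD1 mice (25-30 g) on a 55 ± 0.2 °C plate; forepaw-licking latency measured 60 min after oral 40 mg/kg given in water (soluble) or 0.2% hydroxypropylcellulose (insoluble); % increase of reaction time versus vehicle controls; groups of 12 animals; Dunnett t-test.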

The test system of data set [8] is Mus musculus. Kind of data set: Tested for antinociceptive activity in hot plate test at 10 min after 0.5 mg/kg intravenous administration in mouse; insoluble. More on the design: dose 0.5 mg/kg. Conditions: at 0.5 mg/kg. Format: functional, organism-based.
Data set [9] has as its target Substance-P receptor (Homo sapiens, UniProt P25103). The data set can be described thus: Tested for binding affinity against human NK-1 receptor transfected on CHO cells using [125I]-Tyr] SP as radioligand. Type of data set: cell-based.
The target in data set [10] is T2, Substance-K receptor. The data set can be described thus: Tested for binding affinity against rat NK-2 receptor transfected on CHO cells using [125I]-His] NKA as radioligand. Type of data set: cell-based.
The test system of data set [11] is Mus musculus. Kind of data set: Tested for antinociceptive activity against mouse hotplate test for 60 min after oral administration of 40 mg/kg. Format: functional. In short, it runs like this:
as §2

Data set [12] has as its system Mus musculus. The data set can be described thus: Tested for antinociceptive activity against mouse hotplate test for 10 min after intravenous injection at 0.5 mg/kg.
Data set [13] is described as follows: Solubility was evaluated. Type of data set: physicochemical.

In general, Ki refers to a measure of affinity in units of concentration, obtained from inhibition or displacement. A low value points to tighter binding. The IC50 is the concentration needed to halve the response being measured. A low value points to greater potency in that assay. The term solubility denotes how much of the substance goes into solution per volume. Read a low solubility as little dissolved substance.

Sequence of Substance-P receptor (Homo sapiens, UniProt P25103) (P25103 whole entry): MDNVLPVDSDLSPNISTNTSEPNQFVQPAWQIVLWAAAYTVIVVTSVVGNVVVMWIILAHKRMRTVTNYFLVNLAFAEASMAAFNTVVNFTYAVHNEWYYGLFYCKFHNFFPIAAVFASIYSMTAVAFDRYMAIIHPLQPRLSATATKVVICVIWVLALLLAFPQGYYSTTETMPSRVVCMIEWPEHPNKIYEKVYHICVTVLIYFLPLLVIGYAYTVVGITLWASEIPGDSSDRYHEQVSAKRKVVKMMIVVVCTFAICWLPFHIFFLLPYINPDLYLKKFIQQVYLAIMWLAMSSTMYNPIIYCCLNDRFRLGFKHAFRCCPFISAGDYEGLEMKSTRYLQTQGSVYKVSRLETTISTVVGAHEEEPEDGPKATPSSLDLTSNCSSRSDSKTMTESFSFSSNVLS
Sequence of Substance-P receptor (Rattus norvegicus, UniProt P14600) (P14600 whole entry): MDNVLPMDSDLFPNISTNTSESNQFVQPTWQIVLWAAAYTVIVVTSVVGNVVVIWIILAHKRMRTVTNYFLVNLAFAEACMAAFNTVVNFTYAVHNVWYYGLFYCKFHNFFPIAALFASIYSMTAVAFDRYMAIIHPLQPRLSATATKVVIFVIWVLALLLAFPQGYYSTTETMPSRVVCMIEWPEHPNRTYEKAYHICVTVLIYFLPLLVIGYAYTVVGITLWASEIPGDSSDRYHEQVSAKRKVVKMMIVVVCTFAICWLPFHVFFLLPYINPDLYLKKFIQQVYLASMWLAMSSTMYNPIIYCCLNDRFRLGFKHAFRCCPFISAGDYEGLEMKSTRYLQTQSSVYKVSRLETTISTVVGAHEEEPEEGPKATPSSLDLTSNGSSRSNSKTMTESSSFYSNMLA

As for `CC(=O)N[C@H](C(=O)N[C@H](Cc1cn(C=O)c2ccccc12)C(=O)N[C@@H](Cc1ccccc1)C(=O)N(C)Cc1ccccc1)C(C)O` (stereo partly drawn), the Ki in the data set listed under Mus musculus [1] and in the data set listed under Rattus norvegicus was 320 nM in each case. For the same compound, the Kb on Neuromedin-K receptor was 1580 nM; on Substance-K receptor [4], 3980 nM; in data set [5], 79.4 nM. For the same compound, the 50% inhibitory concentration (IC50) at Substance-K receptor [2] was 824 nM; at Substance-P receptor [3], 3400 nM; on Substance-K receptor [6], 99 nM; at Substance-P receptor [9] it was 6 nM. Also, the Increase result in the data set on Mus musculus [7] and in the data set with Mus musculus [8] was “Insoluble” each time.
For `CN(Cc1ccccc1)C(=O)[C@H](Cc1ccccc1)NC(=O)[C@@H](Cc1cn(C)c2ccccc12)NC(=O)C[C@@H]1NC(=O)[C@@H]2C3CCC(CC3)N2C1=O`, the Kb at Neuromedin-K receptor is 7940 nM; at Substance-K receptor [4], 10000 nM. The values for the IC50 on Substance-K receptor [10] and at Substance-K receptor [6] were 489 nM and 79 nM, respectively. Further, the values for the Increase with Mus musculus [11] and in the data set with Mus musculus [12] were 10% and 17%, respectively. Also, the solubility in data set [13] was below 10 µg/mL.
